Measured values reported in ChEMBL document CHEMBL3616464, “One-pot synthesis of podophyllotoxin-thiourea congeners by employing NH₂SO₃H/NaI: Anticancer activity, DNA topoisomerase-II inhibition, and apoptosis inducing agents” (Bioorg Med Chem Lett, 2015).
Activity calls are given as the source filed them. The rule behind the calls is not given here.

How the values were obtained:
A549 = experiment: Cytotoxicity against human A549 cells after 48 hrs by MTT assay; type: functional, cell-based; details: A549, 48 h
DU-145 [1] = experiment: Cytotoxicity against human DU145 cells after 48 hrs by MTT assay; type: functional, cell-based; details: DU-145, 48 h
[2] = Cytotoxicity against human RWPE1 cells after 48 hrs by MTT assay; type: cell-based; details: RWPE-1, 48 h
LNCaP = experiment: Cytotoxicity against human LNCAP cells after 48 hrs by MTT assay; type: functional, cell-based
[3] = Cytotoxicity against human HGC cells after 48 hrs by MTT assay; type: functional, cell-based
MDA-MB-231 = experiment: Cytotoxicity against human MDA-MB-231 cells after 48 hrs by MTT assay; type: functional, cell-based; details: MDA-MB-231, 48 h
[4] = Therapeutic index, ratio of IC50 for human RWPE1 cells to IC50 for human DU145 cells; type: cell-based; details: RWPE1 cells versus DU145 cells, read-out: Ratio IC50
Procedure, shortened: (§1)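 Selectivity expressed as the fold by which the IC50 in normal prostate epithelial RWPE-1 cells exceeds the IC50 in the prostate cancer line (DU-145 or LNCaP).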

[5] = Therapeutic index, ratio of IC50 for human RWPE1 cells to IC50 for human LNCAP cells; type: cell-based; details: RWPE1 cells versus LNCAP cells, read-out: Ratio IC50; procedure, shortened: as §1
DU-145 [6] = experiment: Induction of apoptosis in human DU145 cells assessed as chromatin condensation at 125 to 500 nM after 48 hrs by phase-contrast microscopic analysis; type: functional, cell-based
Procedure, shortened: (§2)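 DU-145 cells treated with 125, 250 or 500 nM for 48 h. Morphology (chromatin condensation, nuclear fragmentation, membrane blebbing, apoptotic bodies) examined under phase-contrast light microscope and compared with untreated control.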

DU-145 [7] = experiment: Induction of apoptosis in human DU145 cells assessed as nuclear fragmentation at 125 to 500 nM after 48 hrs by phase-contrast microscopic analysis; type: functional, cell-based; procedure, shortened: as §2
DU-145 [8] = experiment: Induction of apoptosis in human DU145 cells assessed as cell membrane blebbing at 125 to 500 nM after 48 hrs by phase-contrast microscopic analysis; type: functional, cell-based; procedure, shortened: as §2
DU-145 [9] = experiment: Induction of apoptosis in human DU145 cells assessed as formation of apoptotic bodies at 125 to 500 nM after 48 hrs by phase-contrast microscopic analysis; type: functional, cell-based; procedure, shortened: as §2
DU-145 [10] = experiment: Induction of apoptosis in human DU145 cells assessed as late apoptotic cells at 500 nM after 48 hrs by phase-contrast microscopic analysis; type: functional, cell-based; procedure, shortened: as §2
DU-145 [11] = experiment: Induction of apoptosis in human DU145 cells assessed as reduction of cell population at 500 nM after 48 hrs by phase-contrast microscopic analysis; type: functional, cell-based; procedure, shortened: as §2
DU-145 [12] = experiment: Induction of apoptosis in human DU145 cells assessed as chromatin condensation at 125 nM after 48 hrs using acridine orange and ethidium bromide staining by fluorescence microscopic analysis; type: functional, cell-based
Procedure, shortened: (§3)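 DU-145 cells treated with 125, 250 or 500 nM for 48 h, then stained with acridine orange/ethidium bromide. Nuclear and chromatin morphology scored by fluorescence microscopy. Live cells appear green and late apoptotic nuclei red with EB. Untreated cells serve as control.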

DU-145 [13] = experiment: Induction of apoptosis in human DU145 cells assessed as horseshoe-shaped cells at 125 nM after 48 hrs using acridine orange and ethidium bromide staining by fluorescence microscopic analysis; type: functional, cell-based; procedure, shortened: as §3
DU-145 [14] = experiment: Induction of apoptosis in human DU145 cells assessed as cell membrane blebbing at 125 nM after 48 hrs using acridine orange and ethidium bromide staining by fluorescence microscopic analysis; type: functional, cell-based; procedure, shortened: as §3
DU-145 [15] = experiment: Induction of apoptosis in human DU145 cells assessed as destructive fragmentation of nuclei at 250 nM after 48 hrs using acridine orange and ethidium bromide staining by fluorescence microscopic analysis; type: functional, cell-based; procedure, shortened: as §3
DU-145 [16] = experiment: Induction of apoptosis in human DU145 cells assessed as irregular distribution of chromatin at 250 nM after 48 hrs using acridine orange and ethidium bromide staining by fluorescence microscopic analysis; type: functional, cell-based; procedure, shortened: as §3
DU-145 [17] = experiment: Induction of apoptosis in human DU145 cells assessed as late apoptotic cells at 500 nM after 48 hrs using acridine orange and ethidium bromide staining by fluorescence microscopic analysis; type: functional, cell-based; procedure, shortened: as §3
DU-145 [18] = experiment: Induction of apoptosis in human DU145 cells assessed as condensed chromatin at 500 nM after 48 hrs using acridine orange and ethidium bromide staining by fluorescence microscopic analysis; type: functional, cell-based; procedure, shortened: as §3
DU-145 [19] = experiment: Cell cycle arrest in human DU145 cells assessed as accumulation at G0/G1 phase at 125 nM after 48 hrs by propidium iodide staining (reference value: 43.5%); type: functional
DU-145 [20] = experiment: Cell cycle arrest in human DU145 cells assessed as accumulation at S phase at 125 nM after 48 hrs by propidium iodide staining (reference value: 9.1%); type: functional
DU-145 [21] = experiment: Cell cycle arrest in human DU145 cells assessed as accumulation at G2/M phase at 125 nM after 48 hrs by propidium iodide staining (reference value: 22.5%); type: functional
DU-145 [22] = experiment: Cell cycle arrest in human DU145 cells assessed as accumulation at G0/G1 phase at 250 nM after 48 hrs by propidium iodide staining (reference value: 43.5%); type: functional
DU-145 [23] = experiment: Cell cycle arrest in human DU145 cells assessed as accumulation at S phase at 250 nM after 48 hrs by propidium iodide staining (reference value: 9.1%); type: functional
DU-145 [24] = experiment: Cell cycle arrest in human DU145 cells assessed as accumulation at G2/M phase at 250 nM after 48 hrs by propidium iodide staining (reference value: 22.5%); type: functional
DU-145 [25] = experiment: Cell cycle arrest in human DU145 cells assessed as accumulation at G0/G1 phase at 500 nM after 48 hrs by propidium iodide staining (reference value: 43.5%); type: functional
DU-145 [26] = experiment: Cell cycle arrest in human DU145 cells assessed as accumulation at S phase at 500 nM after 48 hrs by propidium iodide staining (reference value: 9.1%); type: functional
DU-145 [27] = experiment: Cell cycle arrest in human DU145 cells assessed as accumulation at G2/M phase at 500 nM after 48 hrs by propidium iodide staining (reference value: 22.5%); type: functional
DU-145 [28] = experiment: Induction of apoptosis in human DU145 cells assessed as dead cells at 125 nM after 48 hrs using Annexin-V and propidium iodide staining (reference value: 3.28%); type: functional
DU-145 [29] = experiment: Induction of apoptosis in human DU145 cells assessed as live cells at 125 nM after 48 hrs using Annexin-V and propidium iodide staining (reference value: 86%); type: functional
DU-145 [30] = experiment: Induction of apoptosis in human DU145 cells assessed as late apoptotic cells at 125 nM after 48 hrs using Annexin-V and propidium iodide staining (reference value: 9.32%); type: functional
DU-145 [31] = experiment: Induction of apoptosis in human DU145 cells assessed as early apoptotic cells at 125 nM after 48 hrs using Annexin-V and propidium iodide staining (reference value: 1.40%); type: functional
DU-145 [32] = experiment: Induction of apoptosis in human DU145 cells assessed as dead cells at 250 nM after 48 hrs using Annexin-V and propidium iodide staining (reference value: 3.28%); type: functional
DU-145 [33] = experiment: Induction of apoptosis in human DU145 cells assessed as live cells at 250 nM after 48 hrs using Annexin-V and propidium iodide staining (reference value: 86%); type: functional
DU-145 [34] = experiment: Induction of apoptosis in human DU145 cells assessed as late apoptotic cells at 250 nM after 48 hrs using Annexin-V and propidium iodide staining (reference value: 9.32%); type: functional
DU-145 [35] = experiment: Induction of apoptosis in human DU145 cells assessed as early apoptotic cells at 250 nM after 48 hrs using Annexin-V and propidium iodide staining (reference value: 1.40%); type: functional
DU-145 [36] = experiment: Induction of apoptosis in human DU145 cells assessed as dead cells at 500 nM after 48 hrs using Annexin-V and propidium iodide staining (reference value: 3.28%); type: functional
DU-145 [37] = experiment: Induction of apoptosis in human DU145 cells assessed as live cells at 500 nM after 48 hrs using Annexin-V and propidium iodide staining (reference value: 86%); type: functional
DU-145 [38] = experiment: Induction of apoptosis in human DU145 cells assessed as late apoptotic cells at 500 nM after 48 hrs using Annexin-V and propidium iodide staining (reference value: 9.32%); type: functional
DU-145 [39] = experiment: Induction of apoptosis in human DU145 cells assessed as early apoptotic cells at 500 nM after 48 hrs using Annexin-V and propidium iodide staining (reference value: 1.40%); type: functional
[40] = molecular target: DNA topoisomerase 2-alpha (Homo sapiens) (UniProt P11388); experiment: Inhibition of topoisomerase-2 (unknown origin) using kDNA assessed as increase of catenated kDNA level at 50 to 100 uM after 10 mins using ethidium bromide staining by agarose gel electrophoresis
Procedure, shortened: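 Topoisomerase II drug screening kit, with catenated DNA incubated with topoisomerase II (5 units) and test agent at 50 or 100 µM. Etoposide at 100 µM serves as standard. Products resolved on gel: catenated DNA is retained in the wells, and nicked/relaxed circular and linear forms are distinguished.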

DNA topoisomerase 2-alpha (Homo sapiens), sequence (P11388 whole entry): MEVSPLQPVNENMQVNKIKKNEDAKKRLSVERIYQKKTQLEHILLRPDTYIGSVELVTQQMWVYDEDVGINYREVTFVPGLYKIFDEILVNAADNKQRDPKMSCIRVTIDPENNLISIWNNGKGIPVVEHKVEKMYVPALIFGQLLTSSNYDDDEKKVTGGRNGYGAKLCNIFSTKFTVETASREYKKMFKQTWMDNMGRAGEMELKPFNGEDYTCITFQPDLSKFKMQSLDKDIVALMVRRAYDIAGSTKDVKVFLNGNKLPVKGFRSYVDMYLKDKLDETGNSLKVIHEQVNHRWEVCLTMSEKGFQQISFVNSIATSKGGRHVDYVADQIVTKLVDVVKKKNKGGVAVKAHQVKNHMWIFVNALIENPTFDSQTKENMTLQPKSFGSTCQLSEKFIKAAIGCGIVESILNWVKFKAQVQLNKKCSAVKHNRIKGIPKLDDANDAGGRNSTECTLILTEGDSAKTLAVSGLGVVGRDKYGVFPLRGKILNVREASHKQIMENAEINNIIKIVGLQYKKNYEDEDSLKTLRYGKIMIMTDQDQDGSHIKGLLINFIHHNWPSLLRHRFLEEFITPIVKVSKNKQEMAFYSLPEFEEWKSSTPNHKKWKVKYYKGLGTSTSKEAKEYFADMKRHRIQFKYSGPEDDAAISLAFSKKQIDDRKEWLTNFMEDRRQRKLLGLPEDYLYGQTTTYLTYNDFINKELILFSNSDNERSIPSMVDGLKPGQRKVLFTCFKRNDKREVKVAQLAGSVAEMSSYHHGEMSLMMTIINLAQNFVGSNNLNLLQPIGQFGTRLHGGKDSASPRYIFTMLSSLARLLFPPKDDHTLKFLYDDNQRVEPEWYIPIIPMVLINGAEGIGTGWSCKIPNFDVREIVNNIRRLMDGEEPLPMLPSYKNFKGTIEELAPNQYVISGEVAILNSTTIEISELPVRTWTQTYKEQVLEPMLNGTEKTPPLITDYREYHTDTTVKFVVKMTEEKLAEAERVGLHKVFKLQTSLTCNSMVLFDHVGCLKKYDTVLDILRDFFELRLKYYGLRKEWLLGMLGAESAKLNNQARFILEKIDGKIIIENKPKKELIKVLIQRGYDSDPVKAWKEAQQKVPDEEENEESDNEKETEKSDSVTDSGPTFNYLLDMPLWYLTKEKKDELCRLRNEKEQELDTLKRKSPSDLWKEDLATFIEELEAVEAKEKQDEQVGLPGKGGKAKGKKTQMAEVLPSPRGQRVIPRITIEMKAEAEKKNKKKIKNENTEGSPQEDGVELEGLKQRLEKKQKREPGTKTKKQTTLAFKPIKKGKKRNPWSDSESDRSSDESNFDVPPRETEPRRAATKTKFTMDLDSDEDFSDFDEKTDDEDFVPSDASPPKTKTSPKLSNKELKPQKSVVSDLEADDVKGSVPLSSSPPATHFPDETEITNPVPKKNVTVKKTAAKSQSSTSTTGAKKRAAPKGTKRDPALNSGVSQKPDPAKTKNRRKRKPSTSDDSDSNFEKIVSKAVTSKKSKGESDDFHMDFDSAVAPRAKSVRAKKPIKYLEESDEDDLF

COc1ccc(NC(=S)N[C@@H]2c3cc4c(cc3[C@@H](c3cc(OC)c(OC)c(OC)c3)[C@H]3C(=O)OC[C@@H]32)OCO4)cc1
IC50 (A549): 37.6 µM | IC50 (DU-145 [1]): 500 nM | IC50 [2]: 40.9 µM | IC50 (LNCaP): 17.6 µM | IC50 [3]: 3.85 µM | IC50 (MDA-MB-231): 18 µM | selectivity ratio [4]: 81.7 | selectivity ratio [5]: 2.3 | Activity (DU-145 [6]): Active | Activity (DU-145 [7]): Active | Activity (DU-145 [8]): Active | Activity (DU-145 [9]): Active | Activity (DU-145 [10]): Active | Activity (DU-145 [11]): Active | Activity (DU-145 [12]): Active | Activity (DU-145 [13]): Active | Activity (DU-145 [14]): Active | Activity (DU-145 [15]): Active | Activity (DU-145 [16]): Active | Activity (DU-145 [17]): Active | Activity (DU-145 [18]): Active | Activity (DU-145 [19]): 33.5% | Activity (DU-145 [20]): 19.5% | Activity (DU-145 [21]): 27.9% | Activity (DU-145 [22]): 28.4% | Activity (DU-145 [23]): 30.8% | Activity (DU-145 [24]): 26.3% | Activity (DU-145 [25]): 27.8% | Activity (DU-145 [26]): 14.8% | Activity (DU-145 [27]): 41.7% | Activity (DU-145 [28]): 3.38% | Activity (DU-145 [29]): 74.57% | Activity (DU-145 [30]): 16.75% | Activity (DU-145 [31]): 5.31% | Activity (DU-145 [32]): 2.3% | Activity (DU-145 [33]): 59.8% | Activity (DU-145 [34]): 22.55% | Activity (DU-145 [35]): 15.35% | Activity (DU-145 [36]): 1.07% | Activity (DU-145 [37]): 27.87% | Activity (DU-145 [38]): 26.68% | Activity (DU-145 [39]): 44.38% | inhibition [40]: Active
